Results taken from ChEMBL document CHEMBL4196021, “Targeting G-quadruplex DNA structures in the telomere and oncogene promoter regions by benzimidazole‒carbazole ligands” (Eur J Med Chem, 2018).
The source made the active and inactive calls. No cut-off for these calls is given here.

Assays:
Quadruplex DNA [1] = test: Binding affinity to human c-Kit2 G-quadruplex DNA at 0.6 uM after 5 mins in presence of KCl by fluorescence spectroscopic method; assay type: nucleic-acid assay
Outline: (§1)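 Fluorescence titration at 25 °C with 0.6 µM ligand in 10 mM Tris-HCl pH 7.4, 100 mM KCl, 0.1 mM EDTA. Preformed G4 DNA was added stepwise, with 5 min incubation before each spectrum. Excitation 330 nm; emission 350–550 nm, slit 5 nm.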

Quadruplex DNA [2] = test: Binding affinity to human c-Myc G-quadruplex DNA assessed as stabilization of parallel stranded topology after 5 mins in presence of KCl by CD spectroscopic method; assay type: nucleic-acid assay
Outline: (§2)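 CD spectra of 5 µM G4 DNA in 10 mM Tris-HCl pH 7.4, 100 mM KCl, 0.1 mM EDTA, with or without ligand. Mixtures were heated 95 °C for 5 min and slowly cooled to room temperature. Recorded 200–400 nm at 25 °C, 100 nm/min, 2 s response, 1 cm cell; average of three scans.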

Quadruplex DNA [3] = test: Binding affinity to human Bcl2 G-quadruplex DNA at 0.6 uM after 5 mins in presence of KCl by fluorescence spectroscopic method; assay type: nucleic-acid assay; outline: as §1
Quadruplex DNA [4] = test: Binding affinity to human VEGF G-quadruplex DNA at 0.6 uM after 5 mins in presence of KCl by fluorescence spectroscopic method; assay type: nucleic-acid assay; outline: as §1
Quadruplex DNA [5] = test: Stabilization of c-Myc G-quadruplex DNA in human HeLa cells assessed as decrease in c-Myc mRNA level at 10 uM after 24 hrs by RT-PCR method relative to control; assay type: cell-based; design: scale not given: the % may be the effect or the level left
Outline: (§3)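 HeLa cells exposed to increasing ligand concentrations (5 and 10 µM named) for 24 h, with DMSO-treated cells as control. Total RNA was extracted with TRI reagent and DNase I-treated. c-MYC and VEGF transcripts were quantified by qRT-PCR, normalized to GAPDH, and expressed as relative fold change.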

HeLa = test: Effect on GADPH mRNA level in human HeLa cells assessed as decrease in VEGF mRNA level at 2.5 to 10 uM after 24 hrs by RT-PCR method; assay type: cell-based
Quadruplex DNA [6] = test: Induction of conformational changes in human telomeric G-quadruplex DNA assessed as inversion from potassium ion stabilized hybrid type mixed parallel/antiparallel G-quadruplex to stable telomere parallel-stranded G-quadruplex after 5 mins in presence of KCl by CD spectroscopic method; assay type: nucleic-acid assay; outline: as §2
Quadruplex DNA [7] = test: Binding affinity to human 77-mer c-Myc G-quadruplex DNA assessed as inhibition of Taq DNA polymerase-mediated DNA synthesis by measuring generation of premature chain termination products using 32P-labeled primer after 30 mins by polymerase stop assay; assay type: nucleic-acid assay
Outline: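 Template of 10 nM single-stranded 77-mer c-MYC with the G-quadruplex-forming sequence, annealed to 32P-labeled plus cold primer (15 nM) in Tris-HCl pH 7.4 with 5 mM KCl. Annealing was 95 °C for 5 min then slow cooling, with ligand added before annealing. Extension with Taq polymerase (5 mM MgCl2, 0.5 mM DTT, 0.2 mM dNTPs) ran 30 min at 48 or 40 °C. Products were resolved on 15% urea denaturing PAGE and read by phosphorimaging.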

Quadruplex DNA [8] = test: Binding affinity to human c-Myc G-quadruplex DNA assessed as change in melting temperature in presence of KCl by CD spectroscopic method; assay type: nucleic-acid assay
Outline: (§4)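 CD melting of 5 µM G4 DNA in 10 mM Tris-HCl pH 7.4, 25 mM KCl, 0.1 mM EDTA. Ligand was present during folding (heating, slow cooling). Spectra 200–400 nm over 20–96 °C in 2 °C steps, buffer blank subtracted. Tm was taken from normalized ellipticity at the positive maximum (262 nm for promoter G4s). ΔTm = ligand-bound minus DNA alone; average of two independent experiments.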

Quadruplex DNA [9] = test: Binding affinity to human Bcl2 G-quadruplex DNA assessed as change in melting temperature in presence of KCl by CD spectroscopic method; assay type: nucleic-acid assay; outline: as §4
Calf thymus DNA = test: Displacement of thiazole orange from calf thymus duplex DNA after 5 mins in presence of KCl by fluorescence assay; assay type: nucleic-acid assay, Bos taurus
Quadruplex DNA [10] = test: Binding affinity to human c-Kit1 G-quadruplex DNA assessed as stabilization of parallel stranded topology after 5 mins in presence of KCl by CD spectroscopic method; assay type: nucleic-acid assay; outline: as §2
Quadruplex DNA [11] = test: Binding affinity to human VEGF G-quadruplex DNA assessed as stabilization of parallel stranded topology after 5 mins in presence of KCl by CD spectroscopic method; assay type: nucleic-acid assay; outline: as §2
Quadruplex DNA [12] = test: Binding affinity to human telomeric G-quadruplex DNA at 0.6 uM after 5 mins in presence of KCl by fluorescence spectroscopic method; assay type: nucleic-acid assay; outline: as §1
MCF7 = test: Cytotoxicity against human MCF7 cells assessed as reduction in cell viability after 72 hrs by MTT assay; assay type: functional, cell-based
Outline: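 HeLa and MCF7 cells in log phase were seeded for 24 h, then exposed to a range of ligand concentrations for 72 h. MTT (5 mg/ml stock) was added for 4 h, formazan dissolved in DMSO, and absorbance read at 570 nm. Three independent experiments in triplicate, mean ± SD.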

Quadruplex DNA [13] = test: Binding affinity to human VEGF G-quadruplex DNA assessed as change in melting temperature in presence of KCl by CD spectroscopic method; assay type: nucleic-acid assay; outline: as §4
Quadruplex DNA [14] = test: Binding affinity to human telomeric G-quadruplex DNA assessed as change in melting temperature in presence of KCl by CD spectroscopic method; assay type: nucleic-acid assay; outline: as §4
Quadruplex DNA [15] = test: Induction of conformational changes in human Bcl2 G-quadruplex DNA assessed as inversion from potassium ion stabilized hybrid type mixed parallel/antiparallel G-quadruplex to stable telomere parallel-stranded G-quadruplex after 5 mins in presence of KCl by CD spectroscopic method; assay type: nucleic-acid assay; outline: as §2
Quadruplex DNA [16] = test: Displacement of thiazole orange from human c-Kit1 G-quadruplex DNA after 5 mins in presence of KCl by fluorescence assay; assay type: nucleic-acid assay
Outline: (§5)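 Thiazole orange displacement from a G4 DNA–TO complex (1 µM TO + 0.5 µM G4 DNA) in 10 mM Tris-HCl pH 7.4, 100 mM KCl, 0.1 mM EDTA. Ligand was added in increasing steps, with 5 min incubation each. Fluorescence read at ex 501/em 531 nm; % displacement = 100 − (Ft/F0 × 100). DC50 is the ligand concentration giving 50% displacement, read from plots; average of two independent experiments.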

Quadruplex DNA [17] = test: Binding affinity to human c-Kit1 G-quadruplex DNA at 0.6 uM after 5 mins in presence of KCl by fluorescence spectroscopic method; assay type: nucleic-acid assay; outline: as §1
Quadruplex DNA [18] = test: Binding affinity to human c-Kit2 G-quadruplex DNA assessed as stabilization of parallel stranded topology after 5 mins in presence of KCl by CD spectroscopic method; assay type: nucleic-acid assay; outline: as §2
Quadruplex DNA [19] = test: Stabilization of c-Myc G-quadruplex DNA in human HeLa cells assessed as decrease in c-Myc mRNA level at 5 uM after 24 hrs by RT-PCR method relative to control; assay type: cell-based; design: scale not given: the % may be the effect or the level left; outline: as §3
Quadruplex DNA [20] = test: Stabilization of VEGF G-quadruplex DNA in human HeLa cells assessed as decrease in VEGF mRNA level at 10 uM after 24 hrs by RT-PCR method relative to control; assay type: cell-based; design: scale not given: the % may be the effect or the level left; outline: as §3
Quadruplex DNA [21] = test: Displacement of thiazole orange from human telomeric G-quadruplex DNA after 5 mins in presence of KCl by fluorescence assay; assay type: nucleic-acid assay; outline: as §5

Structure (SMILES): CN(C)CCCCn1c2ccc(-c3nc4ccc(N5CCN(CCO)CC5)cc4[nH]3)cc2c2cc(-c3nc4ccc(N5CCN(CCO)CC5)cc4[nH]3)ccc21
- Activity (Quadruplex DNA [1]): Active
- Activity (Quadruplex DNA [2]): Active
- Activity (Quadruplex DNA [3]): Active
- Activity (Quadruplex DNA [4]): Active
- Activity (Quadruplex DNA [5]): 71%
- Activity (HeLa): Non-Toxic
- Activity (Quadruplex DNA [6]): Active
- Activity (Quadruplex DNA [7]): Dose-dependent effect
- ΔTm (Quadruplex DNA [8]): 7.35 °C
- ΔTm (Quadruplex DNA [9]): 9.54 °C
- DC50 (Calf thymus DNA): 6.94 µM
- Activity (Quadruplex DNA [10]): Active
- Activity (Quadruplex DNA [11]): Active
- Activity (Quadruplex DNA [12]): Active
- Activity (MCF7): Dose-dependent effect
- IC50 (MCF7; MCF7, 72 h): 11.4 µM
- ΔTm (Quadruplex DNA [13]): 11.3 °C
- ΔTm (Quadruplex DNA [14]): 21.3 °C
- Activity (Quadruplex DNA [15]): Active
- DC50 (Quadruplex DNA [16]): 860 nM
- Activity (Quadruplex DNA [17]): Active
- Activity (Quadruplex DNA [18]): Active
- Activity (Quadruplex DNA [19]): 49%
- Activity (Quadruplex DNA [20]): 68%
- DC50 (Quadruplex DNA [21]): 1130 nM
